# Source: publication PMC6247064 (Cancer Science, 2018)
# Test system: Japanese patients with advanced solid tumors
# Experiment: Phase 1 study: safety, tolerability, DLT and treatment-emergent adverse events
# Format: in vivo, human
# Method in brief: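 Open-label single-arm dose levels of 80 or 105 mg/m2 IV were given on day 1 of 14-day cycles, with at most 6 patients per level. Adverse events were graded by CTCAE v4.03. DLTs were related events in cycle 1 meeting predefined hematologic or nonhematologic criteria. Tolerability required a cycle 1 DLT rate <33%. Primary G-CSF prophylaxis was barred during DLT evaluation; G-CSF was allowed for treatment-emergent neutropenia and as secondary prophylaxis.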
compound,measurement,setting,value
COc1cccc(OCCCN)c1-c1cc(Nc2cnc(C#N)cn2)n[nH]1 [Prexasertib],TEAE related to study treatment: Febrile neutropenia,"80 mg/m^2 N = 6, Grade 4",1 (16.7) n (%)
same,TEAE related to study treatment: Headache,"80 mg/m^2 N = 6, Grade 4",0 n (%)
same,TEAE related to study treatment: Hypocalcemia,"80 mg/m^2 N = 6, Grade 4",0 n (%)
same,TEAE related to study treatment: Leukopenia,"80 mg/m^2 N = 6, Grade 4",3 (50.0) n (%)
same,TEAE related to study treatment: Lung infection,"80 mg/m^2 N = 6, Grade 4",0 n (%)
same,TEAE related to study treatment: Lymphocytopenia,"80 mg/m^2 N = 6, Grade 4",0 n (%)
same,TEAE related to study treatment: Nausea,"80 mg/m^2 N = 6, Grade 4",0 n (%)
same,TEAE related to study treatment: Neutropenia,"80 mg/m^2 N = 6, Grade 4",3 (50.0) n (%)
same,TEAE related to study treatment: Pyrexia,"80 mg/m^2 N = 6, Grade 4",0 n (%)
same,TEAE related to study treatment: Rash,"80 mg/m^2 N = 6, Grade 4",0 n (%)
same,TEAE related to study treatment: Rash maculopapular,"80 mg/m^2 N = 6, Grade 4",0 n (%)
same,TEAE related to study treatment: SVE (supraventricular extrasystoles),"80 mg/m^2 N = 6, Grade 4",0 n (%)
same,TEAE related to study treatment: Stomatitis,"80 mg/m^2 N = 6, Grade 4",0 n (%)
same,TEAE related to study treatment: Thrombocytopenia,"80 mg/m^2 N = 6, Grade 4",1 (16.7) n (%)
same,Patients with at least 1 AE that led to a dose adjustment,80 mg/m^2 group,5 patients
same,Patients with at least 1 AE that led to a dose delay,80 mg/m^2 group,3 patients
same,Patients with at least 1 AE that led to dose reduction,80 mg/m^2 group (80 to 60 mg/m^2),4 patients
same,TEAE related to study treatment: Anemia,"105 mg/m^2 N = 6, Any grade",0 n (%)
same,TEAE related to study treatment: Any,"105 mg/m^2 N = 6, Any grade",6 (100) n (%)
same,TEAE related to study treatment: Atrial fibrillation,"105 mg/m^2 N = 6, Any grade",0 n (%)
same,TEAE related to study treatment: Constipation,"105 mg/m^2 N = 6, Any grade",1 (16.7) n (%)
same,TEAE related to study treatment: ECG QT prolonged,"105 mg/m^2 N = 6, Any grade",0 n (%)
same,TEAE related to study treatment: Fatigue,"105 mg/m^2 N = 6, Any grade",1 (16.7) n (%)
same,TEAE related to study treatment: Febrile neutropenia,"105 mg/m^2 N = 6, Any grade",1 (16.7) n (%)
same,TEAE related to study treatment: Headache,"105 mg/m^2 N = 6, Any grade",1 (16.7) n (%)
same,TEAE related to study treatment: Hypocalcemia,"105 mg/m^2 N = 6, Any grade",1 (16.7) n (%)
same,TEAE related to study treatment: Leukopenia,"105 mg/m^2 N = 6, Any grade",6 (100) n (%)
same,TEAE related to study treatment: Lung infection,"105 mg/m^2 N = 6, Any grade",0 n (%)
same,TEAE related to study treatment: Lymphocytopenia,"105 mg/m^2 N = 6, Any grade",0 n (%)
same,TEAE related to study treatment: Nausea,"105 mg/m^2 N = 6, Any grade",0 n (%)
same,TEAE related to study treatment: Neutropenia,"105 mg/m^2 N = 6, Any grade",6 (100) n (%)
same,TEAE related to study treatment: Pyrexia,"105 mg/m^2 N = 6, Any grade",1 (16.7) n (%)
same,TEAE related to study treatment: Rash,"105 mg/m^2 N = 6, Any grade",0 n (%)
same,TEAE related to study treatment: Rash maculopapular,"105 mg/m^2 N = 6, Any grade",1 (16.7) n (%)
same,TEAE related to study treatment: SVE (supraventricular extrasystoles),"105 mg/m^2 N = 6, Any grade",0 n (%)
same,TEAE related to study treatment: Stomatitis,"105 mg/m^2 N = 6, Any grade",0 n (%)
same,TEAE related to study treatment: Thrombocytopenia,"105 mg/m^2 N = 6, Any grade",4 (66.7) n (%)
same,TEAE related to study treatment: Anemia,"105 mg/m^2 N = 6, Grade 3",0 n (%)
same,TEAE related to study treatment: Any,"105 mg/m^2 N = 6, Grade 3",3 (50.0) n (%)
same,TEAE related to study treatment: Atrial fibrillation,"105 mg/m^2 N = 6, Grade 3",0 n (%)
same,TEAE related to study treatment: Constipation,"105 mg/m^2 N = 6, Grade 3",0 n (%)
same,TEAE related to study treatment: ECG QT prolonged,"105 mg/m^2 N = 6, Grade 3",0 n (%)
same,TEAE related to study treatment: Fatigue,"105 mg/m^2 N = 6, Grade 3",0 n (%)
same,TEAE related to study treatment: Febrile neutropenia,"105 mg/m^2 N = 6, Grade 3",1 (16.7) n (%)
same,TEAE related to study treatment: Headache,"105 mg/m^2 N = 6, Grade 3",0 n (%)
same,TEAE related to study treatment: Hypocalcemia,"105 mg/m^2 N = 6, Grade 3",0 n (%)
same,TEAE related to study treatment: Leukopenia,"105 mg/m^2 N = 6, Grade 3",4 (66.7) n (%)
same,TEAE related to study treatment: Lung infection,"105 mg/m^2 N = 6, Grade 3",0 n (%)
same,TEAE related to study treatment: Lymphocytopenia,"105 mg/m^2 N = 6, Grade 3",0 n (%)
same,TEAE related to study treatment: Nausea,"105 mg/m^2 N = 6, Grade 3",0 n (%)
same,TEAE related to study treatment: Neutropenia,"105 mg/m^2 N = 6, Grade 3",3 (50.0) n (%)
same,TEAE related to study treatment: Pyrexia,"105 mg/m^2 N = 6, Grade 3",0 n (%)
same,TEAE related to study treatment: Rash,"105 mg/m^2 N = 6, Grade 3",0 n (%)
same,TEAE related to study treatment: Rash maculopapular,"105 mg/m^2 N = 6, Grade 3",0 n (%)
same,TEAE related to study treatment: SVE (supraventricular extrasystoles),"105 mg/m^2 N = 6, Grade 3",0 n (%)
same,TEAE related to study treatment: Stomatitis,"105 mg/m^2 N = 6, Grade 3",0 n (%)
same,TEAE related to study treatment: Thrombocytopenia,"105 mg/m^2 N = 6, Grade 3",1 (16.7) n (%)
same,TEAE related to study treatment: Anemia,"105 mg/m^2 N = 6, Grade 3 + 4",0 n (%)
same,TEAE related to study treatment: Any,"105 mg/m^2 N = 6, Grade 3 + 4",6 (100) n (%)
same,TEAE related to study treatment: Atrial fibrillation,"105 mg/m^2 N = 6, Grade 3 + 4",0 n (%)
same,TEAE related to study treatment: Constipation,"105 mg/m^2 N = 6, Grade 3 + 4",0 n (%)
same,TEAE related to study treatment: ECG QT prolonged,"105 mg/m^2 N = 6, Grade 3 + 4",0 n (%)
same,TEAE related to study treatment: Fatigue,"105 mg/m^2 N = 6, Grade 3 + 4",0 n (%)
same,TEAE related to study treatment: Febrile neutropenia,"105 mg/m^2 N = 6, Grade 3 + 4",1 (16.7) n (%)
same,TEAE related to study treatment: Headache,"105 mg/m^2 N = 6, Grade 3 + 4",0 n (%)
same,TEAE related to study treatment: Hypocalcemia,"105 mg/m^2 N = 6, Grade 3 + 4",0 n (%)
same,TEAE related to study treatment: Leukopenia,"105 mg/m^2 N = 6, Grade 3 + 4",5 (83.3) n (%)
